Results as given in ChEMBL document CHEMBL5030505, “Assessment of NR4A Ligands That Directly Bind and Modulate the Orphan Nuclear Receptor Nurr1” (J Med Chem, 2020).

What was measured:
Type in all cases: cell-based
[1] = biological target: Nuclear receptor subfamily 4immunitygroup A member 1 (Homo sapiens) (UniProt P22736); test: Modulation of full length human Nur77 expressed in SK-N-BE(2) cells co-transfected with RXRalpha and luciferase reporter plasmid harboring NurRE response element assessed as increase in luciferase activity incubated for 18 by luciferase reporter gene assay; settings: SKNBE2, filed as modulator, time 18.0 hrs
Chain of Nuclear receptor subfamily 4immunitygroup A member 1 (Homo sapiens) (P22736 whole entry): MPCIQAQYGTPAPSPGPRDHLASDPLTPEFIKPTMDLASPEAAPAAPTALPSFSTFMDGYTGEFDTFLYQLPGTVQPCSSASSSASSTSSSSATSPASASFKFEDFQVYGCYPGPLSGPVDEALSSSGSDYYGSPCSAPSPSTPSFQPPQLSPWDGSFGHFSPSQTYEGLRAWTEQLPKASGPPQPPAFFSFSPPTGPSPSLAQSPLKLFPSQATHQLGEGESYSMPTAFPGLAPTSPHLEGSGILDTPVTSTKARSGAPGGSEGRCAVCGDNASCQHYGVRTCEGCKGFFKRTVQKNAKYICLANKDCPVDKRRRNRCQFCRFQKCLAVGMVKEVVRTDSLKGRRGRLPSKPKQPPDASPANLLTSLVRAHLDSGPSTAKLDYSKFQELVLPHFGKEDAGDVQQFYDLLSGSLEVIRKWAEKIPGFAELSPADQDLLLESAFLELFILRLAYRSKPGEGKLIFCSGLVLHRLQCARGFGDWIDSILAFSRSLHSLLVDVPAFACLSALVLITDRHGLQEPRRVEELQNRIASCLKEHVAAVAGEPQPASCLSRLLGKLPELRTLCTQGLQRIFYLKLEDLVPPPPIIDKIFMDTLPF
Method in brief: (§1)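 Cells seeded at 1.5 million per 10-cm dish. Next day they were transfected (Lipofectamine 2000) with full-length Nur77 or NOR-1 expression plasmid, either alone (2 μg) or 1 μg plus full-length RXRα (1 μg), and 3xNBRE- or 3xNurRE-luciferase reporter (6 μg), 18 h. Cells replated at 10,000/well, 4 h, then ligand dose response added in quadruplicate for 18 h. Luciferase luminescence read.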

[2] = biological target: Nuclear receptor subfamily 4 group A member 2 (Homo sapiens) (UniProt P43354); test: Modulation of full length human Nurr1 expressed in PC12 cells co-transfected with luciferase reporter plasmid harboring NBRE response element assessed as increase in luciferase activity incubated for 18 hrs by luciferase reporter-gene assay; settings: PC-12, filed as modulator
Chain of Nuclear receptor subfamily 4 group A member 2 (Homo sapiens) (P43354 whole entry): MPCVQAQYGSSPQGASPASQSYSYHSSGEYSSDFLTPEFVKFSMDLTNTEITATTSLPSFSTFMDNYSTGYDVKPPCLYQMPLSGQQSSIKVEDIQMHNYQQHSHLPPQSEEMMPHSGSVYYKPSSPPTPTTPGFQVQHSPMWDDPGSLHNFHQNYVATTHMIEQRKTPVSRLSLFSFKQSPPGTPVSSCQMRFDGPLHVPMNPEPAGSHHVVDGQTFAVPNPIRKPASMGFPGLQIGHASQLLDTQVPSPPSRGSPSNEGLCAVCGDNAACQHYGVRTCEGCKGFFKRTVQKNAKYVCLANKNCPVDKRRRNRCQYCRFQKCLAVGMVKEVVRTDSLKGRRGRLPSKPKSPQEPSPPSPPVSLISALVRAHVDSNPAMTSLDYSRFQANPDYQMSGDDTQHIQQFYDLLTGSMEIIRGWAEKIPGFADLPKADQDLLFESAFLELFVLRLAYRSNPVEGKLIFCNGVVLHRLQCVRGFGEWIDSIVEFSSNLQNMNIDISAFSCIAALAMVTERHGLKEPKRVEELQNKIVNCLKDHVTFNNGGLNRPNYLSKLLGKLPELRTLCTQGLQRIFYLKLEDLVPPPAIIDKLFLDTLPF
Method in brief: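 Here PC12 cells (FK-12 medium, 15% horse serum, 2.5% FBS, 37°C, 5% CO2) received full-length Nurr1 (2 μg) without RXRα, plus 3xNBRE- or 3xNurRE-luciferase reporter (6 μg), for 18 h. Cells were replated at 10,000/well for 4 h, then treated with ligand or vehicle in quadruplicate for 18 h. Luciferase luminescence was normalized to vehicle-treated cells. Results are mean ± s.e.m. (n=4) from 2 independent experiments, with one-way ANOVA against vehicle.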

[3] = biological target: Nuclear receptor subfamily 4 group A member 2 (Homo sapiens) (UniProt P43354); test: Modulation of full length human Nurr1 expressed in SKNBE(2) cells co-transfected with luciferase reporter plasmid harboring NurRE response element assessed as increase in luciferase activity incubated for 18 hrs by luciferase reporter-gene assay; settings: SKNBE2, filed as modulator
Method in brief: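 Transfection of SK-N-BE(2)-C cells (1:1 EMEM/F12, 10% FBS, 37°C, 5% CO2) used full-length Nurr1 alone (2 μg, no RXRα) with 3xNBRE- or 3xNurRE-luciferase reporter (6 μg) for 18 h. Cells were replated at 10,000/well for 4 h, then exposed to ligand or vehicle in quadruplicate for 18 h. Luminescence was expressed as fold over vehicle, as mean ± s.e.m. (n=4) from 2 independent experiments, one-way ANOVA against vehicle.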

[4] = biological target: Nuclear receptor subfamily 4immunitygroup A member 1 (Homo sapiens) (UniProt P22736); test: Modulation of full length human Nur77 expressed in PC12 cells co-transfected with luciferase reporter plasmid harboring NurRE response element assessed as increase in luciferase activity incubated for 18 by luciferase reporter gene assay; settings: PC-12, filed as modulator, time 18.0 hrs; method in brief: as §1
[5] = biological target: Nuclear receptor subfamily 4 group A member 2 (Homo sapiens) (UniProt P43354); test: Modulation of full length human Nurr1 expressed in PC12 cells co-transfected with RXRalpha and luciferase reporter plasmid harboring NBRE response element assessed as increase in luciferase activity incubated for 18 hrs by luciferase reporter-gene assay; settings: PC-12, filed as modulator
Method in brief: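 PC12 cells were grown at 37°C and 5% CO2 in […] medium with 15% horse serum and 2.5% FBS. They were transfected with full-length Nurr1 (1 μg) plus full-length RXRα (1 μg) and 3xNBRE- or 3xNurRE-luciferase reporter (6 μg) for 18 h, then replated at 10,000 cells/well for 4 h. Ligand or vehicle (water, ethanol or DMSO) was added in quadruplicate for 18 h. Luminescence was read as fold change over vehicle. Results are mean ± s.e.m., n=4, from 2 independent experiments, analysed by one-way ANOVA against vehicle.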

[6] = biological target: Nuclear receptor subfamily 4 group A member 2 (Homo sapiens) (UniProt P43354); test: Modulation of full length human Nurr1 expressed in HEK293T cells co-transfected with RXRalpha and luciferase reporter plasmid harboring NBRE response element assessed as increase in luciferase activity incubated for 18 hrs by luciferase reporter-gene assay; settings: filed as modulator
Method in brief: (§2)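 Full-length Nurr1 plasmid, alone (2 μg) or 1 μg plus full-length RXRα (1 μg), cotransfected with 3xNBRE- or 3xNurRE-luciferase reporter (6 μg) using Lipofectamine 2000, 18 h. Cells replated at 10,000/well for 4 h. Four ligand concentrations, or vehicle (water, ethanol or DMSO), added in quadruplicate for 18 h. Luciferase read. Fold change vs vehicle, mean ± s.e.m., one-way ANOVA vs vehicle.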

[7] = biological target: Nuclear receptor subfamily 4 group A member 2 (Homo sapiens) (UniProt P43354); test: Modulation of full length human Nurr1 expressed in HEK293T cells co-transfected with luciferase reporter plasmid harboring NurRE response element assessed as increase in luciferase activity incubated for 18 hrs by luciferase reporter-gene assay; settings: filed as modulator; method in brief: as §2
[8] = biological target: Nuclear receptor subfamily 4 group A member 3 (Homo sapiens) (UniProt Q92570); test: Modulation of full length human NOR1 expressed in SK-N-BE(2) cells co-transfected with RXRalpha and luciferase reporter plasmid harboring NurRE response element assessed as increase in luciferase activity incubated for 18 by luciferase reporter gene assay; settings: SKNBE2, filed as modulator, time 18.0 hrs; method in brief: as §1
Chain of Nuclear receptor subfamily 4 group A member 3 (Homo sapiens) (Q92570 whole entry): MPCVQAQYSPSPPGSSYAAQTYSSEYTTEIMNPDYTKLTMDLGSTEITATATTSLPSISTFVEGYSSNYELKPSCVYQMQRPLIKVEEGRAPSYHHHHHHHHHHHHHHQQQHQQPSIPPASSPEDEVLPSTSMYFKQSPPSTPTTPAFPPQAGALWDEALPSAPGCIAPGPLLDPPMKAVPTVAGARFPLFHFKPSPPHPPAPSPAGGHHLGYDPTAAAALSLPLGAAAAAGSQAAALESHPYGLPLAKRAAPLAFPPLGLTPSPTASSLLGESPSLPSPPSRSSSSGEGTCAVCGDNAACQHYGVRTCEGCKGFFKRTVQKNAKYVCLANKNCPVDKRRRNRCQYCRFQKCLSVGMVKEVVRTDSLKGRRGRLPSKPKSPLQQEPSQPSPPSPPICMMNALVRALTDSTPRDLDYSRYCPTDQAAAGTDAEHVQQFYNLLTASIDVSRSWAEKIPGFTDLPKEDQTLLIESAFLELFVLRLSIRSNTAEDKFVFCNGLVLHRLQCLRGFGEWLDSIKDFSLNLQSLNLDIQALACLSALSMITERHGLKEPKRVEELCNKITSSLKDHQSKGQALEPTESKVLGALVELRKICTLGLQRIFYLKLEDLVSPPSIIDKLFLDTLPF

[9] = biological target: Nuclear receptor subfamily 4 group A member 2 (Homo sapiens) (UniProt P43354); test: Modulation of full length human Nurr1 expressed in HEK293T cells co-transfected with luciferase reporter plasmid harboring NBRE response element assessed as increase in luciferase activity incubated for 18 hrs by luciferase reporter-gene assay; settings: filed as modulator; method in brief: as §2
[10] = biological target: Nuclear receptor subfamily 4 group A member 3 (Homo sapiens) (UniProt Q92570); test: Modulation of full length human NOR1 expressed in SK-N-BE(2) cells co-transfected with luciferase reporter plasmid harboring NurRE response element assessed as increase in luciferase activity incubated for 18 by luciferase reporter gene assay; settings: SKNBE2, filed as modulator, time 18.0 hrs; method in brief: as §1
[11] = biological target: Nuclear receptor subfamily 4 group A member 3 (Homo sapiens) (UniProt Q92570); test: Modulation of full length human NOR1 expressed in HEK293T cells co-transfected with RXRalpha luciferase reporter plasmid harboring NurRE response element assessed as increase in luciferase activity incubated for 18 hrs by luciferase reporter gene assay; settings: filed as modulator
Method in brief: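 Full-length NOR-1 plasmid was transfected via Lipofectamine 2000, either alone (2 μg) or at 1 μg with full-length RXRα (1 μg). It was paired with a 3xNBRE or 3xNurRE luciferase reporter (6 μg), 8 μg total DNA, for 18 h. Cells were replated at 10,000/well for 4 h, then given a full ligand dose response or vehicle in quadruplicate for 18 h. Luciferase was read; no EC50/IC50 was fitted.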

[12] = biological target: Nuclear receptor subfamily 4 group A member 2 (Homo sapiens) (UniProt P43354); test: Modulation of full length human Nurr1 expressed in SKNBE(2) cells co-transfected with RXRalpha and luciferase reporter plasmid harboring NurRE response element assessed as increase in luciferase activity incubated for 18 hrs by luciferase reporter-gene assay; settings: SKNBE2, filed as modulator
Method in brief: (§3)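 SK-N-BE(2)-C cells were kept in 1:1 EMEM/F12 with 10% FBS at 37°C and 5% CO2. They were cotransfected with full-length Nurr1 (1 μg), full-length RXRα (1 μg) and 3xNBRE- or 3xNurRE-luc reporter (6 μg) for 18 h, replated at 10,000 cells/well for 4 h, and then treated with ligand or vehicle in quadruplicate for 18 h. The readout was luciferase luminescence as fold over vehicle, reported as mean ± s.e.m. (n=4) from 2 independent experiments, one-way ANOVA.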

[13] = biological target: Nuclear receptor subfamily 4immunitygroup A member 1 (Homo sapiens) (UniProt P22736); test: Modulation of full length human Nur77 expressed in HEK293 cells co-transfected with RXRalpha and luciferase reporter plasmid harboring NBRE response element assessed as increase in luciferase activity incubated for 18 hrs by luciferase reporter gene assay; settings: filed as modulator; method in brief: as §1
[14] = biological target: Nuclear receptor subfamily 4 group A member 2 (Homo sapiens) (UniProt P43354); test: Modulation of full length human Nurr1 expressed in SKNBE(2) cells co-transfected with RXRalpha and luciferase reporter plasmid harboring NBRE response element assessed as increase in luciferase activity incubated for 18 hrs by luciferase reporter-gene assay; settings: SKNBE2, filed as modulator; method in brief: as §3

| Activity [1] | Activity [2] | Activity [3] | Activity [4] | Activity [5] | Activity [6] | Activity [7] | Activity [8] | Activity [9] | Activity [10] | Activity [11] | Activity [12] | Activity [13] | Activity [14] | Compound |
| --- | --- | --- | --- | --- | --- | --- | --- | --- | --- | --- | --- | --- | --- | --- |
| Dose-Dependent Effect | Dose-Dependent Effect | Dose-Dependent Effect | Dose-Dependent Effect | Dose-Dependent Effect | Dose-Dependent Effect | Dose-Dependent Effect | Dose-Dependent Effect | Dose-Dependent Effect | Dose-Dependent Effect | Dose-Dependent Effect | Dose-Dependent Effect | Dose-Dependent Effect | Dose-Dependent Effect | CCN(CC)CCCC(C)Nc1ccnc2cc(Cl)ccc12 (configuration not stated) [CHLOROQUINE] |
| Dose-Dependent Effect | Dose-Dependent Effect | Dose-Dependent Effect | Dose-Dependent Effect | Dose-Dependent Effect | Dose-Dependent Effect | Dose-Dependent Effect | Dose-Dependent Effect | Dose-Dependent Effect | Dose-Dependent Effect | Dose-Dependent Effect | Dose-Dependent Effect | Dose-Dependent Effect | Dose-Dependent Effect | CCCCCCCC(=O)c1c(O)cc(O)cc1CC(=O)OCC [CYTOSPORONE B] |
| Dose-Dependent Effect | Dose-Dependent Effect | Dose-Dependent Effect | Dose-Dependent Effect | Dose-Dependent Effect | Dose-Dependent Effect | Dose-Dependent Effect | Dose-Dependent Effect | Dose-Dependent Effect | Dose-Dependent Effect | Dose-Dependent Effect | Dose-Dependent Effect | Dose-Dependent Effect | Dose-Dependent Effect | CCN(CC)Cc1cc(Nc2ccnc3cc(Cl)ccc23)ccc1O [AMODIAQUINE] |
